ChEMBL document CHEMBL4513216, “Probing the Open Global Health Chemical Diversity Library for Multistage-Active Starting Points for Next-Generation Antimalarials” (ACS Infect Dis, 2020)

Assay: Toxicity liver stage against HepG2, at 10uM
Format: cell-based
Set-up: test concentration 10 uM, cell line HepG2-A16-CD81EGFP
Details: human, HepG2-A16-CD81EGFP cells; read-out: INHIBITION
Procedure, shortened: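 Uninfected HepG2-A16-CD81EGFP cells, 3 × 10^3 per well, 1536-well, plated on prespotted compound at 10 μM final, parasite-free screening media added to match infected plates; puromycin 10 μM positive, DMSO 0.5% negative; run in parallel with 48 h PbLuc assay at 37 °C, 5% CO2; viability by CellTiter-Glo luminescence, normalized to controls.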

SMILES | cytotoxicity at 10 µM [%]
CC(NC(=O)C1CC1)C(=O)N(C)Cc1ccsc1 (stereo unspecified) | 3.64
O=C(NCCc1nnc2n1CCC2)NCC1(c2cccc(F)c2)CC1 | -7.94
CCNC(=O)NC(=O)CNc1cc(C(=O)OC)cc(C(F)(F)F)c1 | -7.03
CC(NC(=O)c1cc(C(C)C)[nH]n1)C(=O)Nc1ccccc1 (stereo unspecified) | 10.8
NC(=O)C1CCN(c2nc3nccc(-c4ccccc4)c3c(=O)[nH]2)CC1 | -9
CCN1CC(COC(C)(C)C)Oc2ccncc2S1(=O)=O (stereo unspecified) | -3.43
O=C(c1cnc(C2CC2)nc1)N1CCC(N2CCC(O)CC2)CC1 | 2.33
CC(C)c1ncc2c(n1)CN(Cc1nc(-c3ccco3)no1)CC2 | -11.4
c1c(CN2CCCC2)nc2n1CCN(C1CCOCC1)C2 | 0.641
CCc1ncc2c(n1)CN(CCCOc1ccc(C#N)cc1)CC2 | 16.4
COCCC1COC2(CCN(C(C)=O)CC2)C1 (stereo unspecified) | 8.19
Cc1ccc(NC(=O)c2nc3c(s2)CCCN3C(C)C)cn1 | 0.93
CC(NC(=O)COc1ccc(F)cc1)c1nnc2n1CCCCC2 (stereo unspecified) | -8.99
COc1ccc(Oc2cc(CN)ccn2)cc1 | 3.98
CC(C)(C)OC(=O)N1CCCc2ccc(NCc3ccon3)cc21 | 10.9
CS(=O)(=O)N1CCOCC2(CCN(Cc3ccc[nH]3)CC2)C1 | -7.02
COCCNC(=O)c1cccnc1Sc1cc(OC)ccc1OC | 0.734
Cc1noc(C(C)N2CCC(c3nc4ccccc4[nH]3)CC2)n1 (stereo unspecified) | -6.4
Cc1ccc(N2CC[C@@H]3O[C@@H](COCc4cccnc4)CC[C@@H]32)nn1 | 8.37
Cc1cnn(CC2CCCCN2C(=O)c2ccc3c(c2)COC3)c1 (stereo unspecified) | -24.7
CCc1cc(CNC(=O)N2Cc3ccccc3N(C)CC2C)on1 (stereo unspecified) | 4.38

SMILES | cytotoxicity at 10 µM [%]
CN1CCN(CCc2ncnn2-c2ccc3c(c2)OCO3)CC1 | -0.00326
CCC1=N[C@@]2(CC[C@@H]3CN(Cc4ccc(Cl)cc4)C[C@@H]32)C(=O)N1C | 1.98
CC(C)C(=O)N1CCN(c2ncnc3cc4c(cc23)OCCO4)CC1 | 2.41
Cc1ccc(-c2ccc(Cl)nn2)cc1S(=O)(=O)N1CCOCC1 | -4.26
Cn1cc(Cl)cc1C(=O)N1CCN(Cc2cccs2)CC1 | -8.1
O=S(=O)(c1ccc2c(c1)OCCO2)N1CCC(OCc2ccccn2)C1 (stereo unspecified) | -1.18
NC(=O)C1CCN(C(=O)CCn2ccc3ccc(Br)cc32)CC1 | -5.85
Cc1cc(N(C)C)nc(N(C)Cc2csc(C)n2)n1 | 7.06
Cc1cc(N2CCN(Cc3ccc(C)o3)CC2)cc(C)n1 | -6.61
Cc1noc(C)c1CN1C[C@@H]2CN(C(=O)c3cnccn3)C[C@@H]2C1 | -1.86
Cc1cc2c(c(-c3cncc(C(=O)N4CCCC4)n3)c1)OC(CN)C2 (stereo unspecified) | -45.7
NC(=O)C1CCCN1CCCc1ccc(C(F)(F)F)cc1 (stereo unspecified) | 0.936
O=C(C1CCC1)N1CCO[C@H]2[C@H](OCCCn3cccn3)CC[C@@H]21 | 16.7
Cc1ccc(N2C[C@H](C(=O)NCC3CC3)[C@@H]3CCO[C@@H]3C2)nn1 | -67.6
C[C@H](NC(=O)N1CCN(c2ccc(Cl)cc2)CC1)C(=O)N1CCSCC1 | -6.3
Cc1cc(NC(=O)CNC2CCCN(c3cccnn3)C2)on1 (stereo unspecified) | 5.98
COc1cccc([C@@]2(O)CC[C@@H]3CN(C(=O)c4ccn(C)n4)C[C@@H]32)c1 | 2
O=C(O)Cn1nc(C2CC2)c2c(-c3cccs3)ccnc21 | -11.6
COCCC(=O)N1CCn2c(COCC3CC3)cnc2C1C (stereo unspecified) | 4.17
CC(C)CCN1CCN(c2ncnc3nc(N)ccc23)CC1 | 11.5
Cc1cccc(-n2cc(CNc3ncnc4c3CCNCC4)cn2)c1 | 3.96

SMILES | cytotoxicity at 10 µM [%]
CCCn1ccnc1CN1CCCC(O)(CN2CCCC2)C1 (stereo unspecified) | -2.69
N#Cc1ncn(CCS(=O)(=O)c2ccccc2)n1 | 1.18
CCCNC(=O)CCNC(=O)c1sc2ccc(F)cc2c1C | 3.33
Cc1csc([C@@H]2C[C@@H]3CCN(C(=O)c4cc(C)on4)C[C@H]3O2)n1 | 4.88
CCc1nn(C)c(Cl)c1CN(CC)Cc1cnn(CC)c1 | 4.36
O=c1cc(CN2CCCC2)nc2n1CCCN(CC1CC1)C2 | -111
Cc1cc(C)n(Cc2cccc(C(=O)N3CCOCC3(C)C)c2)n1 | -3.51
Cn1ccnc1CN1CCN(Cc2ccc(C#N)cc2F)CC1 | -13.2
Cn1nc(C2CNCCO2)cc1CCOc1ccc(Cl)cc1 (stereo unspecified) | -7.72
CCn1ccc(-c2cc(C(=O)O)n3nc(C)c(Cl)c3n2)n1 | -3.48
CC(C)(C)CN1CCC[C@H]1c1nc(-c2cncnc2N)no1 | -3.66
CC(NCc1ccc(OCC(N)=O)cc1)c1ccc(Cl)c(Cl)c1 (stereo unspecified) | -5.25
CNc1snc(C)c1C(=O)N1CCCC(n2cc(C)cn2)C1 (stereo unspecified) | -3.42
CN(CCCc1cnn(C)c1)C(=O)Nc1cccc(C#N)c1 | -0.828
CCCc1nc(N2CC[C@@H](c3ccc4ccccc4c3)[C@H](O)C2)no1 | -0.471
O=C(CCCn1cncn1)NC1(c2ccc(Cl)cc2)CCC1 | 6.66
O=C(NCCC1CCN(CC(F)(F)F)CC1)C1COCCO1 (stereo unspecified) | 1.38
O=C(Cc1ccc2c(c1)CCC2)NCCNc1ncccn1 | -3.93
Cc1nc(C2CCCN2CC(=O)Nc2c(C)n[nH]c2C)no1 (stereo unspecified) | 1.65
CNC(=O)N1CCC2(COCc3c(C)nc(NCc4ccco4)nc32)C1 (stereo unspecified) | 11.2
Nc1cccnc1N1CCN(c2ccccc2)CC1 | -2.95

SMILES | cytotoxicity at 10 µM [%]
c1cc(C2CCN(c3cncnc3)CC2)ccn1 | 2.58
COCC(=O)N1CCN(C)C(=O)C(Cc2ccccc2-c2cccs2)C1 (stereo unspecified) | -3.73
Fc1cc(CN2CCCC2Cn2cncn2)c2ncccc2c1 (stereo unspecified) | -14.1
CC(=O)N1CCCC(c2ccc(Nc3nc(C)cc(C)n3)cn2)C1 (stereo unspecified) | -4.09
COc1ncc(Cl)c(NCc2ccc([S+](C)[O-])cc2)n1 (stereo unspecified) | -4.18
O=C(Cc1ccccc1F)N1CCN(Cc2noc(C3CC3)n2)CC1 | -2.21
CN(C)c1cnn(CC(=O)N2CCN(c3ccccc3)CC2)c(=O)c1 | -13.8
Cc1noc(C)c1NC(=O)CCn1cc(Br)ccc1=O | 7.07
CN(C)C(=O)CCS(=O)(=O)Cc1ccn(-c2cccc(F)c2)n1 | -5.71
Cc1cnn(CCNC(C)c2nnc(-c3cccc(Cl)c3)o2)c1 (stereo unspecified) | -1.41
CS(=O)(=O)c1ccc(CNC(=O)N2CCC(c3ccccc3)CC2)cc1 | -0.884
COCCNC(=O)c1cc(OC)c2ccoc2c1 | -2.49
COc1ccccc1C(CNC(=O)NCc1cc[nH]n1)N1CCCC1 (stereo unspecified) | -0.634
Cn1ncc2c(N3CCS(=O)(=O)CC3)nc(-c3cccnc3)nc21 | 4.38
CC(C)(C)OC(=O)NCC1CCCCN1Cc1cccc(C(N)=O)c1 (stereo unspecified) | -2.27
CN(C)CC(=O)N1CCc2sc(C(=O)N3CCN(C)CC3)cc21 | -104
COc1ncc(CN2C[C@@H]3C[C@@H](O)CN3C[C@@H]2Cc2ccccc2)cn1 | -6.86
CNC(=O)C1(c2cnccn2)CCCN1C(=O)c1cccc(C)n1 (stereo unspecified) | -18.6
